ChEMBL document CHEMBL1124215, “Improved delivery through biological membranes. 26. Design, synthesis, and pharmacological activity of a novel chemical delivery system for beta-adrenergic blocking agents” (1988)

Columns and labels:
[1] = system: Oryctolagus cuniculus; assay: Concentration of propranolone oxime in iris-ciliary body of rabbit after 30 min administration of compound; type: functional, organism-based
Outline: (§1)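 Adult male New Zealand albino rabbits (2.5–3.5 kg), at least four per time point. 100 µL of a 1% solution in saline was instilled topically into both eyes. Animals were killed at 30, 60 or 120 min. Cornea and iris-ciliary body were homogenized in methanol to 10% homogenates and deproteinized by centrifugation. Aqueous humor was analysed undiluted. HPLC was calibrated against spiked control-rabbit tissue. Values are mean ± SE, µg/g.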

[2] = system: Oryctolagus cuniculus; assay: Percentage change of IOP in rabbits after 6 hr administration (1%) of compound; type: functional
Outline: (§2)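 Rabbits received 1% or 2.5% drug solution in pH 7.4 buffer or saline in both eyes, at least four per group. A control group of at least three rabbits received carrier only. IOP was read by pneumatonometer in unrestrained, unanesthetized animals after one drop of 0.5% propacaine diluted 1:2 with saline. Readings were taken at 30 and 60 min and at 2–8 h. Values are mean ± SE, with significance by Student's t test.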

[3] = system: Oryctolagus cuniculus; assay: Percentage change of IOP in rabbits after 3h administration (1%) of compound; type: functional; outline: as §2
[4] = system: Oryctolagus cuniculus; assay: Percentage change of IOP in rabbits after 4 hr administration (1%) of compound; type: functional; outline: as §2
[5] = system: Oryctolagus cuniculus; assay: Effect on IOP of rabbits 4 hr after administration (2.5%); type: functional
Outline: (§3)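 IOP was read by pneumatonometer in unrestrained, unanesthetized rabbits after local propacaine drops. Drug was given as a 1% or 2.5% solution in pH 7.4 buffer or saline to both eyes, at least four rabbits per group; controls (at least three) received carrier only. Readings were taken at 30 and 60 min and at 2, 3, 4, 6 and 8 h. Values are mean ± SE; Student's t test.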

[6] = system: Oryctolagus cuniculus; assay: Effect on IOP of rabbits 30 mins after administration (1%); type: functional; outline: as §3
[7] = system: Oryctolagus cuniculus; assay: Effect on IOP of rabbits 2hmin after administration (2.5%); type: functional; outline: as §3
[8] = system: Oryctolagus cuniculus; assay: Effect on IOP of rabbits 6 hr min after administration (1%); type: functional; outline: as §3
[9] = system: Oryctolagus cuniculus; assay: Effect on IOP of rabbits 6 hr min after administration (2.5%); type: functional; outline: as §3
[10] = system: Oryctolagus cuniculus; assay: Percentage change of IOP in rabbits after 3h administration (2.5%) of compound; type: functional; outline: as §2
[11] = system: Oryctolagus cuniculus; assay: Percentage change of IOP in rabbits after 2 hr administration (2.5%) of compound; type: functional; outline: as §3
[12] = system: Oryctolagus cuniculus; assay: Concentration of propranolone oxime in cornea of rabbit after 60 min administration of compound; type: functional, organism-based; outline: as §1
[13] = system: Oryctolagus cuniculus; assay: Effect on IOP of rabbits 4 hr after administration (1%); type: functional; outline: as §3
[14] = system: Oryctolagus cuniculus; assay: Percentage change of IOP in rabbits after 4 hr administration (2.5%) of compound; type: functional; outline: as §2
[15] = system: Oryctolagus cuniculus; assay: Percentage change of IOP in rabbits after 30 min administration (2.5%) of compound; type: functional; outline: as §2
[16] = system: Oryctolagus cuniculus; assay: Concentration in cornea of rabbit after 30 min administration of compound; type: functional, organism-based; outline: as §1
[17] = system: Oryctolagus cuniculus; assay: Percentage change of IOP in rabbits after 60 min administration (1%) of compound; type: functional; outline: as §2
[18] = system: Oryctolagus cuniculus; assay: Percentage change of IOP in rabbits after 30 min administration (1%) of compound; type: functional; outline: as §2
[19] = system: Oryctolagus cuniculus; assay: Concentration in iris -ciliary body of rabbit after 30 min administration of compound; type: functional, organism-based; outline: as §1
[20] = system: Oryctolagus cuniculus; assay: Percentage change of IOP in rabbits after 6 hr administration (2.5%) of compound; type: functional; outline: as §2
[21] = system: Oryctolagus cuniculus; assay: Effect on IOP of rabbits 8 hr min after administration (2.5%); type: functional; outline: as §3
[22] = system: Oryctolagus cuniculus; assay: Effect on IOP of rabbits 3h after administration (1%); type: functional; outline: as §3
[23] = system: Oryctolagus cuniculus; assay: Percentage change of IOP in rabbits after 60 min administration (2.5%) of compound; type: functional; outline: as §2
[24] = system: Oryctolagus cuniculus; assay: Concentration of propranolone oxime in aqueous humor of rabbit after 60 min administration of compound; type: functional, organism-based; details: Aqueous humor of eyeball; outline: as §1
[25] = system: Oryctolagus cuniculus; assay: Percentage change of IOP in rabbits after 0 min administration (1%) of compound; type: functional; outline: as §3
[26] = system: Oryctolagus cuniculus; assay: Concentration in cornea of rabbit after 120 min administration of compound; type: functional, organism-based; outline: as §1
[27] = system: Oryctolagus cuniculus; assay: Concentration in iris-ciliary body of rabbit after 120 min administration of compound; type: functional, organism-based; outline: as §1
[28] = system: Oryctolagus cuniculus; assay: Effect on IOP of rabbits 8 hr min after administration (1%); type: functional; outline: as §3
[29] = system: Oryctolagus cuniculus; assay: Percentage change of IOP in rabbits after 0 min administration (2.5%) of compound; type: functional; outline: as §3
[30] = system: Oryctolagus cuniculus; assay: Effect on IOP of rabbits 0 min after administration (2.5%); type: functional; outline: as §3
[31] = system: Oryctolagus cuniculus; assay: Percentage change of IOP in rabbits after 8 hr administration (2.5%) of compound; type: functional; outline: as §2
[32] = system: Oryctolagus cuniculus; assay: Effect on IOP of rabbits 0 min after administration (1%); type: functional; outline: as §3
[33] = system: Oryctolagus cuniculus; assay: Concentration in iris -ciliary body of rabbit after 60 min administration of compound; type: functional, organism-based; outline: as §1
[34] = system: Oryctolagus cuniculus; assay: Percentage change of IOP in rabbits after 2 hr administration (1%) of compound; type: functional; outline: as §3
[35] = system: Oryctolagus cuniculus; assay: Percentage change of IOP in rabbits after 8 hr administration (1%) of compound; type: functional; outline: as §2
[36] = system: Oryctolagus cuniculus; assay: Concentration of propranolone oxime in cornea of rabbit after 30 min administration of compound; type: functional, organism-based; outline: as §1
[37] = system: Oryctolagus cuniculus; assay: Effect on IOP of rabbits 3h after administration (2.5%); type: functional; outline: as §3
[38] = system: Oryctolagus cuniculus; assay: Effect on IOP of rabbits 2 hr after administration (1%); type: functional; outline: as §3
[39] = system: Oryctolagus cuniculus; assay: Concentration in cornea of rabbit after 60 min administration of compound; type: functional, organism-based; outline: as §1
[40] = system: Oryctolagus cuniculus; assay: Effect on IOP of rabbits 30 mins after administration (2.5%); type: functional; outline: as §3
[41] = system: Oryctolagus cuniculus; assay: Effect on IOP of rabbits 60 mins after administration (2.5%); type: functional; outline: as §3
[42] = system: Oryctolagus cuniculus; assay: Concentration of propranolone oxime in aqueous humor of rabbit after 30 min administration of compound; type: functional, organism-based; details: Aqueous humor of eyeball; outline: as §1
[43] = system: Oryctolagus cuniculus; assay: Effect on IOP of rabbits 60 mins after administration (1%); type: functional; outline: as §3
[44] = system: Oryctolagus cuniculus; assay: Concentration in aqueous humor of rabbit after 60 min administration of compound; type: functional, organism-based; details: Aqueous humor of eyeball; outline: as §1

`CC(C)NC/C(COc1cccc2ccccc12)=N\O` was tested, and the Concentration [1] was 7.8 µg/g, the Change [2] was -7.08% and the Change [3] was -16.2%. For the same compound, the Change [4] was -20.1%, the IOP [5] was 20.4 mmHg and the IOP [6] was 26.9 mmHg. For the same compound, the IOP [7] was 22.6 mmHg, the IOP [8] was 25.8 mmHg and the IOP [9] was 23.6 mmHg. The Change [10] was greater than -18.46%, the Change [11] was -13.08% and the Concentration [12] was 16.4 µg/g. The IOP [13] was 22.2 mmHg, the Change [14] was -21.5% and the Change [15] was 1.92%. For the same compound, the Concentration [16] was 1.7 µg/g, the Change [17] was greater than -11.51% and the Change [18] was -3.23%. The Concentration [19] was 2.1 µg/g, the Change [20] was greater than -9.23% and the IOP [21] was 25.8 mmHg. The IOP [22] was 23.3 mmHg, the Change [23] was -10% and the Concentration [24] was 0.8 µg/g. For the same compound, the Change [25] was 0%, the Concentration [26] was 1.1 µg/g and the Concentration [27] was 0.4 µg/g. For the same compound, the IOP [28] was 27.9 mmHg, the Change [29] was 0% and the IOP [30] was 26 mmHg. It also gave a Change [31] of -0.77%, an IOP [32] of 27.8 mmHg and a Concentration [33] of 1.8 µg/g. It also gave a Change [34] of -15.8%, a Change [35] of 0.5% and a Concentration [36] of 23.8 µg/g. It also gave an IOP [37] of 21.2 mmHg, an IOP [38] of 23.4 mmHg and a Concentration [39] of 1.1 µg/g. It also gave an IOP [40] of 26.5 mmHg, an IOP [41] of 23.4 mmHg and a Concentration [42] of 0.8 µg/g. The IOP [43] was 24 mmHg and the Concentration [44] was 0.7 µg/g.
